Experimental findings from ChEMBL document CHEMBL1123142, “1,2,4-Triazolo[4,3-a]quinoxaline-1,4-diones as antiallergic agents” (J Med Chem, 1985) are described below.

Several values for one entry are separate records, joined by “and”; a condition that tells them apart may be missing. Equal entries are not always repeated.

For one experiment, the species on record is Rattus norvegicus. Nature of the experiment: Concentration required to inhibit Antigen-induced release of Histamine from rat mast cells. The class given is functional, cell-based. The settings on record: read-out: I50.
For the compound `Cn1c(=O)c2nnc(O)n2c2ccccc21`, the IC50 came to 40 µM.

Take `Cc1cccc2c1n(C)c(=O)c1nnc(O)n12`: the IC50 came to 17 µM.

Take `CCCn1c(=O)c2nn(C(=O)/C=C/c3ccccc3)c(=O)n2c2ccc(Cl)cc21`: the IC50 stood at 1 µM.

As for `CC(=O)n1nc2c(=O)n(C)c3cc(C)c(C)cc3n2c1=O`, the IC50 stood at 43 µM.

For `CC(=O)c1ccc2c(c1)n(C)c(=O)c1nnc(O)n12`, the IC50 was 1 µM.

Turning to `Cc1ccc2c(c1)n(C)c(=O)c1nnc(O)n12`, the IC50 was 6 µM.

As to `Cn1c(=O)c2nnc(O)n2c2ccc(Cl)cc21`, the IC50 was found to be 10 µM.

Turning to `CCCn1c(=O)c2nn(C(C)=O)c(=O)n2c2ccc(Cl)cc21`, the IC50 came to 0.1 µM.

For `Cn1c(=O)c2nnc(O)n2c2ccc(C(F)(F)F)cc21`, the IC50 turned out to be 1 µM.

Take `COc1cc2c(c(Cl)c1OC)n(C)c(=O)c1nnc(O)n12`: the IC50 is 35 µM.

Consider `Cc1cc2c(cc1C)n1c(O)nnc1c(=O)n2C`, for which the IC50 is 12 µM.

On to `CC(=O)n1nc2c(=O)n(C)c3ccccc3n2c1=O`, for which the IC50 was found to be 25 µM.

For `CC(=O)n1nc2c(=O)n(C(C)=O)c3ccccc3n2c1=O`, the IC50 is 10 µM.

Turning to `CCCn1c(=O)c2nn(C)c(=O)n2c2ccc(Cl)cc21`, the IC50 was found to be 1 µM.

Take `CCCn1c(=O)c2nnc(O)n2c2ccccc21`: the IC50 is 8 µM.

With `Cn1c(=O)c2nnc(O)n2c2cc(Cl)ccc21`, the IC50 came to 0.4 µM.

For the compound `CCCn1c(=O)c2nnc(O)n2c2ccc(Cl)cc21`, the IC50 amounted to 0.4 µM.

On to `COc1ccc2c(c1)n(C)c(=O)c1nnc(O)n12`, for which the IC50 turned out to be 3 µM.

For another experiment, the system named is Rattus norvegicus. The experiment in a line: Effective dose against IgE-mediated cutaneous anaphylaxis in the rat after ip administration. In kind it is functional.
Conditions: not given
`O=C([O-])c1cc(=O)c2c(OCC(O)COc3cccc4oc(C(=O)[O-])cc(=O)c34)cccc2o1.[Na+].[Na+]` [CROMOLYN SODIUM] returned an ED50 of 6 mg/kg.

The test system of a further experiment is Rattus norvegicus. The experiment in a line: Effective dose against IgE-mediated cutaneous anaphylaxis in the rat after peroral administration. In kind it is functional. The settings on record: po. Put shortly: (§1)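 Rats immunized i.m. with ovalbumin plus aluminum hydroxide, plus B. pertussis i.p., gave IgE antiovalbumin serum. Naive male Sprague-Dawley rats were sensitized intradermally at dorsal sites (1:20), with 48 h latency. Compound was given orally in 1% methylcellulose, 10 min before i.v. challenge with 4 mg ovalbumin in 1% Evans blue. Blued wheal areas were read at 30 min. Groups of 4–8; mean ± SE, Student's t test.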
On to `Cn1c(=O)c2nnc(O)n2c2ccccc21`, for which the ED50 is 6 mg/kg.

Take `CCCn1c(=O)c2nn(C(=O)/C=C/c3ccccc3)c(=O)n2c2ccc(Cl)cc21`: the ED50 was > 100 mg/kg.

Take `Cn1c(=O)c2nnc(O)n2c2ccc(Cl)cc21`: the median effective dose (ED50) is > 125 mg/kg.

`Cn1c(=O)c2nnc(O)n2c2ccc(C(F)(F)F)cc21` showed an ED50 of 12 mg/kg.

Take `CCCn1c(=O)c2nn(C)c(=O)n2c2ccc(Cl)cc21`: the median effective dose (ED50) was > 100 mg/kg.

In turn, `CCCn1c(=O)c2nnc(O)n2c2ccccc21` returned an ED50 of 3 mg/kg.

Regarding `CCCn1c(=O)c2nnc(O)n2c2ccc(Cl)cc21`, the 50% effect level (ED50) was put at a dose of 3 mg/kg.

A further experiment is filed under the species Rattus norvegicus. Nature of the experiment: Concentration required to inhibit Antigen-induced release of Histamine from rat mast cells at 100 uM. The settings on record: Mast cell. In kind it is functional.
With `Cn1c(=O)c2nn(S(C)(=O)=O)c(=O)n2c2ccccc21`, 100 µM produced 2% inhibition.

Take `CCCn1c(=O)c2nn(CC(=O)OCC)c(=O)n2c2ccc(Cl)cc21`: 100 µM produced 20% inhibition.

As to `Oc1nc2ccccc2n2c(O)nnc12`, the inhibition at 100 µM was found to be 20%.

With `C=CCn1nc2c(=O)n(CCC)c3cc(Cl)ccc3n2c1=O`, the inhibition at 100 µM was found to be 20%.

The compound `Cn1nc2c(=O)n(C)c3ccccc3n2c1=O` gave an inhibition at 100 µM of 30%.

Compound `Cn1c(=O)c2nnc(O)n2c2ccc(O)cc21` had an inhibition at 100 µM of 29%.

In the case of `COC(=O)n1nc2c(=O)n(C)c3ccccc3n2c1=O`, testing at 100 µM gave an inhibition of 30%.

The next experiment relates to Rattus norvegicus. The experiment in a line: Percent inhibitory activity in rat passive cutaneous anaphylaxis test at a dose of 25 mg/kg administered perorally. The settings on record: Rattus norvegicus, po. The class given is functional. The procedure, abridged:
as §1
As for `Cn1c(=O)c2nnc(O)n2c2ccccc21`, the inhibition in vivo at 25 mg/kg turned out to be 38%.

Take `Cc1cccc2c1n(C)c(=O)c1nnc(O)n12`: at 25 mg/kg the inhibition in vivo was 35%.

Compound `CCCn1c(=O)c2nn(C(=O)/C=C/c3ccccc3)c(=O)n2c2ccc(Cl)cc21` returned an inhibition in vivo at 25 mg/kg of 38%.

Turning to `CC(=O)n1nc2c(=O)n(C)c3cc(C)c(C)cc3n2c1=O`, at 25 mg/kg the inhibition in vivo was 26%.

Turning to `CC(=O)c1ccc2c(c1)n(C)c(=O)c1nnc(O)n12`, at 25 mg/kg the inhibition in vivo was 49%.

The compound `Cc1ccc2c(c1)n(C)c(=O)c1nnc(O)n12` returned an inhibition in vivo at 25 mg/kg of 18%.

In turn, `Cn1c(=O)c2nn(S(C)(=O)=O)c(=O)n2c2ccccc21` came in with an inhibition in vivo at 25 mg/kg of 25%.

`Cn1c(=O)c2nnc(O)n2c2ccc(Cl)cc21` gave an inhibition in vivo at 25 mg/kg of 22%.

On to `Cn1c(=O)c2nnc(O)n2c2ccc(C(F)(F)F)cc21`, for which the inhibition in vivo at 25 mg/kg amounted to 52%.

`Oc1nc2ccccc2n2c(O)nnc12` returned an inhibition in vivo at 25 mg/kg of 40%.

In turn, `COc1cc2c(c(Cl)c1OC)n(C)c(=O)c1nnc(O)n12` registered an inhibition in vivo at 25 mg/kg of 27%.

In the case of `CC(=O)n1nc2c(=O)n(C(C)=O)c3ccccc3n2c1=O`, the inhibition in vivo at 25 mg/kg came out at 36%.

Compound `CCCn1c(=O)c2nnc(O)n2c2ccccc21` returned an inhibition in vivo at 25 mg/kg of 58%.

For `Cn1c(=O)c2nnc(O)n2c2cc(Cl)ccc21`, the inhibition in vivo at 25 mg/kg is 42%.

For the compound `Cn1nc2c(=O)n(C)c3ccccc3n2c1=O`, the inhibition in vivo at 25 mg/kg was 0%.

For `Cn1c(=O)c2nnc(O)n2c2ccc(O)cc21`, testing at 25 mg/kg gave an inhibition in vivo of 20%.

`CCCn1c(=O)c2nnc(O)n2c2ccc(Cl)cc21` had an inhibition in vivo at 25 mg/kg of 53%.

`COc1ccc2c(c1)n(C)c(=O)c1nnc(O)n12` displayed an inhibition in vivo at 25 mg/kg of 10%.

Staying with this experiment, now noted: route oral, 25 mg/kg.
In the case of `Cc1cccc2c1n(C)c(=O)c1nnc(O)n12`, the Inhibition is reported as 53%.

For the compound `Cn1c(=O)c2nnc(O)n2c2ccc(C(F)(F)F)cc21`, the Inhibition came out at 69%.

On to `CC(=O)n1nc2c(=O)n(C)c3ccccc3n2c1=O`, for which the Inhibition was 27% and 63%.

The next experiment relates to Rattus norvegicus. The experiment in a line: Percent inhibitory activity in rat passive cutaneous anaphylaxis test at a dose of 25 mg/kg, ip. In kind it is functional. The note with it: route intraperitoneal.
`CCCn1c(=O)c2nn(CC(=O)OCC)c(=O)n2c2ccc(Cl)cc21` came in with an inhibition in vivo at 25 mg/kg of 14%.

For the compound `CCCn1c(=O)c2nn(C(C)=O)c(=O)n2c2ccc(Cl)cc21`, testing at 25 mg/kg gave an inhibition in vivo of 42%.

The next experiment relates to Rattus norvegicus. Nature of the experiment: Percent inhibitory activity in rat passive cutaneous anaphylaxis test at a dose of 10 mg/kg administered perorally. The settings on record: route oral. The class given is functional. The procedure, abridged:
as §1
Consider `Cn1c(=O)c2nnc(O)n2c2ccccc21`, for which 10 mg/kg produced 56% inhibition in vivo.

The compound `CCCn1c(=O)c2nnc(O)n2c2ccccc21` showed an inhibition in vivo at 10 mg/kg of 84%.

As a reminder, the ED50 is the dose that gives a 50% effect, or the effect in half of the subjects. As usually defined, the inhibition is the share of the control response that was lost under treatment. The low end stands for a weak effect, the high end for a strong effect. A word on the inhibition in vivo: it is the drop in the measured response relative to a control, in per cent. In general, Inhibition refers to how much of the control response was suppressed. Read a low Inhibition as a response near the control.
